In publication PMC11577422 (Chemical Research in Toxicology, 2024):
Like-named read-outs stand apart in the source and are kept apart here. Each block holds one molecule with its values, some of them ahead of it.

How the values were obtained:
CYP 2E1 [1] = details: cited from earlier work
[2] = test system: rat liver microsomes (RLM); details: pretr., ref Peterson et al. (2005) [32]; cited from earlier work
[3] = test system: rat liver microsomes (RLM); details: untr., 50 μM furan, ref Gates et al. (2012) [30]; cited from earlier work
CYP 2E1 [4] = details: ref Peterson et al. (2005) [32]; cited from earlier work
[5] = test system: human liver microsomes (HLM); details: 50 μM furan, ref Gates et al. (2012) [30]; cited from earlier work
[6] = test system: human liver microsomes (HLM); type: in vitro ADME; details: 10 min
Method in brief: (§1)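 Pooled liver microsomes (male Sprague–Dawley rat; mixed-gender human) at 1.0 mg protein/mL in 50 mM phosphate or Tris buffer with 3 mM MgCl₂ and 4 mM AcLys trap. Preincubated with 2-MF (10–750 μM) for 5 min at 37 °C, NADPH-started, 10 min. Stopped with cold MeCN containing 1 μM AcLys-BDA; AcLys-AcA by HPLC-MS/MS. Kinetics fitted biphasically; heat-inactivated and no-NADPH controls; n = 3–6.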

[7] = test system: rat liver microsomes (RLM); details: ref Ravindranath and Boyd (1985) [9], cited from earlier work; for Km: RLM
pRH = experiment: GSH depletion in pRH after exposure to 2-MF; type: cell-based, rat; details: data not shown
[8] = Cytotoxicity via cell viability using resazurin reduction in pRH; type: cell-based; details: male, Wistar, rat, primary rat hepatocytes
HepG2 cells = experiment: GSH depletion in HepG2 cells after exposure to 2-MF; type: cell-based; details: data not shown
CYP 2E1 [9] = molecular target: CYP 2E1 (Homo sapiens, UniProt P05181); type: in vitro ADME; details: Supersomes CYP 2E1, 100 and 500 μM 2-MF, 10, 30 or 60 min; negative control without NADPH
Chain of CYP 2E1 (Homo sapiens, UniProt P05181) (P05181 whole entry): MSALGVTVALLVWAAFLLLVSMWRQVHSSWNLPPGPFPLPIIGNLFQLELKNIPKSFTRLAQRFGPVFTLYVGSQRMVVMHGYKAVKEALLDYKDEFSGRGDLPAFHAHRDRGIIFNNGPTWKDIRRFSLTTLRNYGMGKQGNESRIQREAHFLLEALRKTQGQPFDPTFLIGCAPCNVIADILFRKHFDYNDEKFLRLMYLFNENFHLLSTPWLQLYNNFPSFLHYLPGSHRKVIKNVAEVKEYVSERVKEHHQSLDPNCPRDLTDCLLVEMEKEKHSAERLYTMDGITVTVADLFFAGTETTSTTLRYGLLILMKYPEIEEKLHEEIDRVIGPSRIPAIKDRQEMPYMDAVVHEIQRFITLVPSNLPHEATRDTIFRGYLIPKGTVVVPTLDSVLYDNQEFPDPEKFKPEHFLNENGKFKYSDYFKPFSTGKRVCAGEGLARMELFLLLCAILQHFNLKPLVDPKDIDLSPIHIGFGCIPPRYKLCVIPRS

[10] = test system: primary rat hepatocytes (pRH); experiment: Adduct formation; type: in vitro ADME; details: for AcCys-AcA formation in cell supernatants / formation of AcLys-AcA in cell supernatants: pRH incubated with 2-MF (10–1000 μM) or AcA (0.1–5 μM), 1–48 h; for AcLys-AcA in cell supernatant compared to the negative control: pRH
Method in brief: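 Hepatocytes came from adult male Wistar rats (150–250 g) and were used only at ≥80% viability. Cells were seeded at 1 million cells/mL on collagen-coated dishes, allowed 3 h to attach, then PBS-washed. Incubation was at 37 °C, 5% CO₂ with test compound for 1, 6, 18, 24 or 48 h. Supernatants got 1 μM final AcLys-BDA internal standard, SPE cleanup, then UHPLC-ESI⁺-MS/MS (MRM m/z 269.2/164.2). Untreated negative control; n = 3–6.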

[11] = test system: rat liver microsomes (RLM); type: in vitro ADME; details: RLM, untr.; II) low substrate concentrations (10 and 100 μM 2-MF); 10 min
Method in brief: as §1

[12] = Chemical reaction of AcA with AcLys, adduct determined by HPLC-MS/MS; type: physicochemical
Method in brief: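 AcA was at 10 μM; the mixture was shaken at 600 rpm to mimic the microsomal incubation matrix and sampled over time. AcLys-AcA was measured by HPLC-ESI⁺-MS/MS. n = 3, mean ± standard deviation.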

[13] = Stability of AcLys-AcA in solvents; type: physicochemical
[14] = Chemical reaction of AcA with AcCys, adduct determined by HPLC-MS/MS; type: physicochemical; details: AcA (1 μM) with AcCys (4 mM) in water, 37 °C
Method in brief: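 Mixture shaken at 600 rpm and sampled over incubation time. Adduct was detected by HPLC-ESI⁺-MS/MS on a Synergi Hydro-RP column with a formic acid/acetonitrile gradient, MRM quantifier m/z 241.9/112.9, and reported as peak area (AUC). n = 3, mean ± standard deviation.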

[15] = 20 or 400 μM furan, ref Gates et al. (2012) [30]

Structure (SMILES): c1ccoc1 [Furan]
Km (CYP 2E1 [1]; [15]): 24 ± 13 µM
kcat (CYP 2E1 [1]; [15]): 34 ± 4 μmol/(μmol CYP·min)
vmax (CYP 2E1 [1]; 20 or 400 μM furan, ref [30]): 34 ± 4 pmol BDA/pmol CYP/min
Ecat (CYP 2E1 [1]; ref Gates et al. (2012) [30]): 1.4
Km [2]: 18.5 ± 6.8 µM
vmax [3]: 0.0016 μmol/(mg prot.·min)
Ecat (CYP 2E1 [4]): 3.9e-1
Km (CYP 2E1 [4]): 65.1 ± 16.4 µM
kcat (CYP 2E1 [4]): 26 μmol/(μmol CYP·min)
vmax [5]: 0.0013 μmol/(mg prot.·min)

Structure (SMILES): Cc1ccco1 [2-MF, 2-Methylfuran]
vmax ([6]; HLM; I) high substrate concentrations (250, 500, 750 μM 2-MF)): 0.88 μmol/(mg prot.·min)
vmax ([6]; HLM; II) low substrate concentrations (10 and 100 μM 2-MF)): 0.12 μmol/(mg prot.·min)
vmax ([7]; RLM from untreated rats, Eadie-Hofstee): 0.53 μmol/2 mg microsomal protein/min
Km ([7]; pretr. (phenobarbital)): 463 µM
Km ([7]; untr., 2.5–20 mM total 2-MF): 1420 µM
vmax ([7]; rats pretreated with phenobarbital): 0.81 μmol/2 mg microsomal protein/min
depletion of GSH (pRH): no depletion of GSH
EC50 at 24 h [8]: 551 ± 53.1 µM
depletion of GSH (HepG2 cells): no depletion of GSH
AcA formation compared to the negative control (CYP 2E1 [9]): significant formation of AcA
AcCys-AcA formation in cell supernatants [10]: No evidence of AcCys-AcA formation
formation of AcLys-AcA in cell supernatants [10]: detected
AcLys-AcA in cell supernatant compared to the negative control ([10]; 100 μM 2-MF, 1 h): significant increase
vmax [11]: 0.09 μmol/(mg prot.·min)

stability of adduct yield ([12]; reaction mixture of AcA with AcLys (4 mM) in K2HPO4 buffer pH 7.4, 37 °C): stable for up to 24 h
stability (NMR) ([13]; in organic solvents): unstable
stability of NMR and MS signals ([13]; in water): stable
Structure (SMILES): CC(=O)N[C@@H](CCCCN1C(=O)C=CC1C)C(=O)O (stereo partly drawn) [AcLys-AcA, L-2-Acetamido-6-(2-methyl-5-oxo-2,5-dihydro-1H-pyrrol-1-yl)hexanoic Acid]

time to completion of adduct formation ([12]; AcA (1; 10 μM) with AcLys (4 mM) in K2HPO4 buffer (50 mM, pH 7.4), 37 °C): < 1 min
time to completion of adduct formation [14]: < 1 min
AcCys-AcA formation in cell supernatants [10]: No evidence of AcCys-AcA formation
formation of AcLys-AcA in cell supernatants [10]: detected
AcLys-AcA in cell supernatant compared to the negative control ([10]; 0.5 μM AcA, 48 h): differed significantly
AcLys-AcA in cell supernatant compared to the negative control ([10]; 5 μM AcA, all time points (1–48 h)): highly significant increase
Structure (SMILES): CC(=O)C=CC=O [AcA, 3-acetylacrolein]
EC50 at 24 h [8]: 8.5 ± 1.3 µM
